From ChEMBL document CHEMBL1122788, “Quantitative relationships between alpha-adrenergic activity and binding affinity of alpha-adrenoceptor agonists and antagonists” (J Med Chem, 1984)
Blank lines part the entries; values can stand above or below the compound they belong to.

Key:
[1] = tested on: Rattus norvegicus; assay: Hypertensive activity (increase in arterial pressure to 60 mmHg)) after i.v. administration to pithed rats.
[2] = molecular target: T1, Adrenergic receptor alpha-1 (Rattus norvegicus, UniProt P15823+P23944+P43140); assay: Binding affinity against alpha-1 adrenergic receptor is the ability to inhibit the specific [3H]prazosin binding (0.2 nM) to rat isolated brain membranes by 50% was reported; 6.5*10e-5; design: species or system Membrane
T1 sequence (P15823 whole entry): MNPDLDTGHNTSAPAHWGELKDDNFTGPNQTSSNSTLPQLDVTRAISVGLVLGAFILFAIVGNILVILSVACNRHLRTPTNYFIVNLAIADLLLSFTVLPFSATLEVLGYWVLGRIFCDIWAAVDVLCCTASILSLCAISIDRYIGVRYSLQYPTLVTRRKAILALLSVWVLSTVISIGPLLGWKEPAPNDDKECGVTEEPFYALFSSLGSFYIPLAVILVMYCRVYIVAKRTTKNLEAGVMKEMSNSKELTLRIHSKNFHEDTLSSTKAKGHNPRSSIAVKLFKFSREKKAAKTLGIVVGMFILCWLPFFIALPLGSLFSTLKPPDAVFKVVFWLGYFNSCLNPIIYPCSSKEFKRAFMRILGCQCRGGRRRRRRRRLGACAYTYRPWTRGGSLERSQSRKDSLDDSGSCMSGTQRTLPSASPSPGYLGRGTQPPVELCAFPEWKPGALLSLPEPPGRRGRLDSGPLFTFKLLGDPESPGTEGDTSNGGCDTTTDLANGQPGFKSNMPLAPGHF
T1 sequence (P23944 whole entry): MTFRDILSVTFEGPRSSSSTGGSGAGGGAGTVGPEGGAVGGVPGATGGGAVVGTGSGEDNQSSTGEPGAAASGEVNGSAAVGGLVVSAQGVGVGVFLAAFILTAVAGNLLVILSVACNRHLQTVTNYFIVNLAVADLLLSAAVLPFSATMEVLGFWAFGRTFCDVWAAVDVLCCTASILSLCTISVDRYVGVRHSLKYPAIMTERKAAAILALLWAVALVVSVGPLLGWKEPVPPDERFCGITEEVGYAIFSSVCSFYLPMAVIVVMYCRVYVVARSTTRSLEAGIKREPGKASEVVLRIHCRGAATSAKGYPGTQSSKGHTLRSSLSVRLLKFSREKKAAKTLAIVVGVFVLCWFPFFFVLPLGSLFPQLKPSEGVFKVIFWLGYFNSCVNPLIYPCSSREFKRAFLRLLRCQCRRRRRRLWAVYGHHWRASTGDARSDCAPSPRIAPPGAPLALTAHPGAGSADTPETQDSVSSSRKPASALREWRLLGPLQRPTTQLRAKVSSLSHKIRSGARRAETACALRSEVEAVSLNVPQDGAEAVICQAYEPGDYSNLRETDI
T1 sequence (P43140 whole entry): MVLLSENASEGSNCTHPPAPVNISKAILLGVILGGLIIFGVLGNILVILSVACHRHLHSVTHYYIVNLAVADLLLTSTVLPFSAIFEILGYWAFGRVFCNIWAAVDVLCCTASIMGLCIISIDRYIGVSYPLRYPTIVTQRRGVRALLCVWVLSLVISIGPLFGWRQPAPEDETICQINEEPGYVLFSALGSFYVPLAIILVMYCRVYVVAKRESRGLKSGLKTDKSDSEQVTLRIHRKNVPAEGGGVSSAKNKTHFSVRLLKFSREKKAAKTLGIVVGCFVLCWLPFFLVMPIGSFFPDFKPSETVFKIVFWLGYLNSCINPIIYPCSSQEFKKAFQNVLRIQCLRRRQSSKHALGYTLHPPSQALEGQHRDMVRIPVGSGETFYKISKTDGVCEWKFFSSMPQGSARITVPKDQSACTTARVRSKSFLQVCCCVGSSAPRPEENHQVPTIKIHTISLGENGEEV

[3] = molecular target: T2, Adrenergic receptor alpha-2 (Rattus norvegicus, UniProt P22086+P19328+P22909); assay: Binding affinity against Alpha-2 adrenergic receptor is the ability to inhibit the specific [3H]-clonidine binding (0.4 nM) to rat isolated brain membranes by 50% was reported; 1*10e-6; assay type: tissue-based, Membrane
T2 sequence (P22086 whole entry): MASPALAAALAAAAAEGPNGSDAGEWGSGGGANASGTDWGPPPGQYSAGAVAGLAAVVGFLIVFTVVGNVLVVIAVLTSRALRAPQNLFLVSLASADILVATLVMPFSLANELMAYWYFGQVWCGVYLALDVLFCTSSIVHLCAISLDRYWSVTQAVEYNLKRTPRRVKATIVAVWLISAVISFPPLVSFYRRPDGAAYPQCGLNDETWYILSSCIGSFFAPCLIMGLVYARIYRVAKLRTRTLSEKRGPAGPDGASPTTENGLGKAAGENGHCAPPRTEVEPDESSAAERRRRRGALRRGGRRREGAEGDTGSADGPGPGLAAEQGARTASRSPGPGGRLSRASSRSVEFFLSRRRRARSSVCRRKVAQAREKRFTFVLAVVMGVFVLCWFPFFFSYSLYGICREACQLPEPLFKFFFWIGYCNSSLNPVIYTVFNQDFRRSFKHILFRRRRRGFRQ
T2 sequence (P19328 whole entry): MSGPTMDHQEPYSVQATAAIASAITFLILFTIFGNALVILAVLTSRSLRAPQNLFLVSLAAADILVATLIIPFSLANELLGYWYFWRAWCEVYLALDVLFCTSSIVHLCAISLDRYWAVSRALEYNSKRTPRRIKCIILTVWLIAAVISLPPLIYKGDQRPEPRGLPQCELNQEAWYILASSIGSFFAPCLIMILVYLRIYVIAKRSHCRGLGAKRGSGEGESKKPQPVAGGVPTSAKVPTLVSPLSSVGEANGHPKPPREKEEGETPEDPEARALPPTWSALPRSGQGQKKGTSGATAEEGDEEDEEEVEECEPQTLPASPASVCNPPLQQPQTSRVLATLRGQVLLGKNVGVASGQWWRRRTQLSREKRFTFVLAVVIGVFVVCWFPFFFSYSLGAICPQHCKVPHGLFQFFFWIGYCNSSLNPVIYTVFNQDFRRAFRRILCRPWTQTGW
T2 sequence (P22909 whole entry): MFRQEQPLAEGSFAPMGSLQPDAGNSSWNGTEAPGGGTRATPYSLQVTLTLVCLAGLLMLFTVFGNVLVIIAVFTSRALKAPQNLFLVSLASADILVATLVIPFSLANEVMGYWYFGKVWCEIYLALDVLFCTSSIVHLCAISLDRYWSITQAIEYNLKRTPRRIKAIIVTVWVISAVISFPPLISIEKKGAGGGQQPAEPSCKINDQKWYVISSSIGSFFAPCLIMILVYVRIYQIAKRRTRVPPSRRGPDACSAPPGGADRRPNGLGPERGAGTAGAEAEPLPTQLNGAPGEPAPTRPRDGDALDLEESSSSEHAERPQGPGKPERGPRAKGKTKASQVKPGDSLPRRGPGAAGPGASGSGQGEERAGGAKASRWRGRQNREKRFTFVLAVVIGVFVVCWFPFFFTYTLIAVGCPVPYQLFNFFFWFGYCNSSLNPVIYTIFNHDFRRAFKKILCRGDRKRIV
Method in brief: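 Whole rat brain (minus cerebellum) from male Wistar rats (200–250 g), homogenized in ice-cold 50 mM Tris-HCl pH 7.7 and washed twice at 50000g. […] Bound ligand was collected by rapid filtration and counted. IC50 was derived by log-probit analysis.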

[4] = molecular target: T1, Adrenergic receptor alpha-1; assay: Binding affinity against alpha-1 adrenergic receptor is the ability to inhibit the specific [3H]prazosin binding (0.2 nM) to rat isolated brain membranes by 50% was reported; 6.6*10e-7; assay type: tissue-based, Membrane
Method in brief: (§1)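 Brain membranes were prepared from male Wistar rats (200–250 g, cerebellum removed) in ice-cold 50 mmol/L Tris-HCl, pH 7.7, with two 50000g spins, and used at 1 mg/mL protein (Lowry). […] Bound label was collected by vacuum filtration and counted. IC50 came from log probit analysis.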

[5] = tested on: Rattus norvegicus; assay: Hypotensive activity (25% decrease in arterial pressure) after i.v. administration to anesthetized normotensive rats.
[6] = molecular target: T2, Adrenergic receptor alpha-2; assay: Binding affinity against Alpha-2 adrenergic receptor is the ability to inhibit the specific [3H]clonidine binding (0.4 nM) to rat isolated brain membranes by 50% was reported; 2.5*10e-9; assay type: tissue-based, Membrane
[7] = molecular target: T2, Adrenergic receptor alpha-2; assay: Antagonist activity against B-HT 933-induced alpha-2-adrenoceptor-mediated vasoconstriction in pithed normotensive rats; assay type: functional
[8] = molecular target: T2, Adrenergic receptor alpha-2; assay: Inhibition of specific [3H]clonidine binding (0.4 nM) to rat brain membranes alpha2 adrenoceptor; assay type: cell membranes, Membrane
[9] = molecular target: T2, Adrenergic receptor alpha-2; assay: Binding affinity against Alpha-2 adrenergic receptor is the ability to inhibit the specific [3H]clonidine binding (0.4 nM) to rat isolated brain membranes by 50% was reported; 3.0*10e-8; assay type: tissue-based, Membrane
[10] = molecular target: T1, Adrenergic receptor alpha-1; assay: Binding affinity against alpha-1 adrenergic receptor is the ability to inhibit the specific [3H]prazosin binding (0.2 nM) to rat isolated brain membranes by 50% was reported; 1.6*10e-6; assay type: tissue-based, Membrane
Method in brief: as §1

[11] = molecular target: T2, Adrenergic receptor alpha-2; assay: Inhibition of specific [3H]-clonidine binding (0.4 nM) to rat brain membranes alpha-2 adrenoceptor; 2.8*10e-7; assay type: cell membranes, Membrane
[12] = molecular target: Adrenergic receptor alpha-2 (Homo sapiens) (UniProt P08913+P18825+P18089); details: Oryctolagus cuniculus

Compound: Cn1cc2c(NC3=NCCN3)cccc2n1 [INDANIDINE]
- pC60 [1]: -0.24 uM kg-1
- IC50 [2]: 65000 nM
- IC50 [3]: 1000 nM

Compound: CC(Oc1c(Cl)cccc1Cl)C1=NCCN1 (stereo unspecified) [LOFEXIDINE]
- pC60 [1]: 1.99 uM kg-1
- IC50 [4]: 660 nM
- pC25 [5]: 2.09 uM kg-1
- IC50 [6]: 2.5 nM

Compound: c1ccc2c(c1)OCC(CN1CCCCC1)O2 (stereo unspecified) [PIPEROXAN]
- pA2 [7]: 6.23
- IC50 [8]: 140 nM

Second part, led by results:

- IC50 [9]: 30 nM
- IC50 [10]: 1600 nM
Compound: c1ccc2c(c1)CCCC2C1=NCCN1 (stereo unspecified) [TETRAHYDROZOLINE]
- pC60 [1]: 0.9 uM kg-1
- pC25 [5]: -0.16 uM kg-1

- IC50 [11]: 280 nM
- pA2 [7]: 5.82
- pC30 [12]: 6.15
Compound: c1ccc(CC2=NCCN2)cc1 [TOLAZOLINE]
